Bioassay records from PubChem.
DNMT1 block: DNMT1 (human) enzyme inhibition; P26358; DNMT1 molecular beacon, Hinp1I cleavage, fluorescence; inhibition (reported as % activation of signal), % at 10 µM; actives 0.83% (n = 360,000); AID 588458; in the data active = inhibition above about 50%
Rpn11 block: Rpn11 (human) deubiquitinase inhibition; O00487; actives 0.59% (n = 360,000); inhibition, % at 20 µM; human 26S proteasome, Ub4-pepOG fluorescence polarization; 20S core pre-blocked with epoxomicin;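 active = inhibition at 20 µM, scaled to each plate's controls, above about 33%, limit read from the data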
Scp1 inh: Scp-1 (human) phosphatase inhibition | Recombinant Scp1, phosphopeptide, malachite green phosphate absorbance | inhibition, % at 20 µM | actives 0.88% (n = 340,000) | AID 493091;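 active = inhibition above about 50% at 20 µM, limit read from the data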
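Test system: SCP-1 phosphatase catalytic domain, residues 76-261 | Compound dosing: One concentration, 20 µM, with 1.0% DMSO | Schedule: 45 min room-temperature reaction, 5 min colour, 30 min stabiliser | Detection: Absorbance at 630 nm | Read-out basis: % inhibition of SCP-1 phosphate liberation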
SUMO1-SIM PPI: modulators of human SUMO1-mediated protein-protein interactions; inhibition, % at 20 µM; actives 0.33% (n = 360,000); SUMO1 binding to a labelled peptide, TR-FRET, 1 h; P63165; in the data active = inhibition above about 37%
STEP inh: blocks human striatal-enriched tyrosine phosphatase; recombinant STEP, OMFP fluorogenic substrate, fluorescence; inhibition, % at 20 µM; actives 0.25% (n = 360,000);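 active = inhibition at 20 µM, scaled per plate between control wells, above about 37%, limit read from the data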
Target sequence (P54829 whole entry, looked up): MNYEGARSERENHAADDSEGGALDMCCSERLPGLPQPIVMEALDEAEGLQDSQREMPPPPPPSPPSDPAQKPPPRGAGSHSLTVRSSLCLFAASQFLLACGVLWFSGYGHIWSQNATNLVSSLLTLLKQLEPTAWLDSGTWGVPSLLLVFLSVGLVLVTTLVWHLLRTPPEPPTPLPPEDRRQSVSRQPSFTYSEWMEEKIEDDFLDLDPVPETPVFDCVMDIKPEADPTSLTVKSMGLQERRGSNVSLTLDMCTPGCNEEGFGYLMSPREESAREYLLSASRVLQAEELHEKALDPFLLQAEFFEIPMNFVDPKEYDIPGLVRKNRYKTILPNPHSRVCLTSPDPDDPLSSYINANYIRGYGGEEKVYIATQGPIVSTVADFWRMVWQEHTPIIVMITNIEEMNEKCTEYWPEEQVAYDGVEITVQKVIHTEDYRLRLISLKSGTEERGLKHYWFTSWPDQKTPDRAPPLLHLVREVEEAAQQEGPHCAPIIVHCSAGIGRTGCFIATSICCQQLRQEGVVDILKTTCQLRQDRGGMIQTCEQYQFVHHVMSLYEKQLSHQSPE
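System: STEP (striatal-enriched tyrosine phosphatase) enzyme, cell-free; medium: Bis-Tris pH 6.0 buffer with DTT, detergent; dosing: 20 µM, 1% DMSO; times: reaction 20 min, ambient temperature; detection: fluorescence, 480/540 nm; read-out basis: normalized % inhibition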
LMPTP inh: LMPTP (human) inhibition; AID 651560; inhibition, % at 20 µM; actives 0.22% (n = 360,000); recombinant LMPTP-A, OMFP fluorogenic substrate, fluorescence intensity; P24666;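 active = compounds that cut the enzyme signal by at least half of the control window in the single-dose screen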
Target sequence (P24666 whole entry, looked up): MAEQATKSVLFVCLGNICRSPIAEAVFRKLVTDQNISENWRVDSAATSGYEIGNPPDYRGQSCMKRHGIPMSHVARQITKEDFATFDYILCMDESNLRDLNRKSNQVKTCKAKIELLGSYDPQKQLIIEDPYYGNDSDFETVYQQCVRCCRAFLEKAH
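Buffer or medium: Bis-Tris pH 6.0, DTT, detergent; Assay system: LMPTP-A enzyme; Quantity: 0.625 nM enzyme; Detection: endpoint fluorescence intensity; Times: 50 min dark incubation at room temperature; Controls: substrate-only low control, DMSO enzyme-plus-substrate high control; Doses: single 20 µM dose; Read-out: percent inhibition versus substrate-only and uninhibited controls; Reagent: 400 µM OMFP.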
Scp1 confirm: confirmation of human Scp-1 phosphatase inhibitors; shares compounds with Scp1 inh; recombinant SCP-1 catalytic domain, phosphate release, malachite green absorbance; inhibition, % at 20 µM; actives 61% (n = 2,500); AID 540281
Scp-1 MG ctr: counter-screen for Scp-1 inhibitors: colorimetric interference; shares compounds with Scp1 inh; Colorimetric interference counterscreen, malachite green absorbance 630 nm; apparent inhibition (interference), % at 20 µM; 2,500 tested, under 10 active; AID 540313;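 also: compounds added after enzyme reaction finished so only phosphate colour detection is probed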
Scp1 DSF: validation of human Scp-1 inhibitors by thermal shift binding | actives 25% (n = 1,500) | thermal shift relative to vanadate control, % at 40 µM | shares compounds with Scp1 inh | Recombinant SCP1, Sypro Orange thermal shift Tm | AID 540329;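 active = substances whose mean melting-temperature shift, as a percentage of the reference inhibitor's shift, reaches about 5.3%, limit read from the data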
Of the large screens only hits and unclear results are named; the others gave an inactive call (follow-up assays come after a bar, where shown). An excerpt weighted towards active compounds, which were near 2.3% of everything screened.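 The calls were made as follows, unless noted: active = inhibition of at least 30% at 20 µM; inactive = the rest.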

C=CCOc1ccc(/C=C\c2nc(O)c([N+](=O)[O-])c(=O)[nH]2)cc1OC	Scp1 inh 62 | Scp1 confirm 59 | Scp-1 MG ctr inactive | Scp1 DSF inactive
CC1(C(=O)NS(=O)(=O)C2CC2)CCCN(C(=O)/C=C/c2ccccc2)C1 (stereo unspecified)	none (no result: Scp1 inh)
C[C@@H]1CN([C@H](C)CO)C(=O)c2cc(NS(=O)(=O)c3cn(C)cn3)ccc2O[C@H]1CN(C)C(=O)Nc1ccccc1	Scp1 inh 82 | Scp1 confirm inactive | Scp-1 MG ctr inactive
CCn1c(NC)cc(=O)n(C)c1=O	Scp1 inh 79 | Scp1 confirm inactive | Scp-1 MG ctr inactive
CCN(CC)C(=O)Cn1nc(-c2ccncc2)nc1SCC(=O)Nc1ccc(OC)cc1	none
Cc1nc(N2CCOCC2)c2c(C)c(C(=O)Nc3ccccc3Cl)sc2n1	Scp1 inh 51 | Scp1 confirm inactive | Scp-1 MG ctr inactive
COc1cc2c(cc1NC(=O)Nc1ccc(C)cc1)oc1ccccc12	none
Nc1nc(SCc2ccc(F)cc2)ns1	none
COc1ccc(N2CCN(C(=O)c3cc(=O)c4cc(C)c(C)cc4o3)CC2)cc1	none
Cn1c(=O)c2c(ncn2CC(=O)N2CCN(S(=O)(=O)c3ccc(Cl)cc3)CC2)n(C)c1=O	Scp1 inh 64 | Scp1 confirm inactive | Scp-1 MG ctr inactive
O=C(Nc1cccc([N+](=O)[O-])c1)c1cnccn1	Scp1 inh 58 | Scp1 confirm 56 | Scp-1 MG ctr inactive | Scp1 DSF 6.4
CC1=NN(c2cccc([N+](=O)[O-])c2)C(=O)C1	none
CN(C)C(=O)CSc1nnc(-c2ccc(S(=O)(=O)N3CCCC3)cc2)n1C	none
CC(/C=C/c1ccco1)=N\NC(=O)c1cc(C)[nH]n1	Scp1 inh 52 | Scp1 confirm inactive | Scp-1 MG ctr inactive
CCOC(=O)c1sc(NC(=O)CSc2nncs2)c(C(=O)OCC)c1C	Scp1 inh 52 | Scp1 confirm inactive | Scp-1 MG ctr inactive
COc1cc(C)c(NC(=O)COc2ccc3c(c2)CCC3)cc1OC	none
CCc1noc(C)c1C(=O)Nc1cc(C(F)(F)F)ccc1-n1cncn1	Scp1 inh 65 | Scp1 confirm inactive | Scp-1 MG ctr inactive
Cc1ccc2oc(-c3ccc(NC(=O)c4ccncc4)cc3O)nc2c1	none
CCc1nc2ccc(C(=O)N(CC)CCN(C)C)cn2c1N(CC)CCOC	none (no result: Scp1 inh)
O=C(Nc1ccc(C(=O)N2CCOCC2)cc1)c1ccccc1Cl	none (no result: Scp1 inh)
C/C(=N\NC(=O)Cc1cccn1C)c1ccco1	none
O=C(N/N=C\c1cccnc1)c1cc(-c2ccc(Cl)s2)[nH]n1	Scp1 inh 62 | Scp1 confirm 53 | Scp-1 MG ctr inactive | Scp1 DSF inactive
O=C(C1CC1)N1N=C(C2CCCCC2)CC1(O)C(F)(F)F (stereo unspecified)	none
Cc1ccc(NC(=O)CSC2=C(C#N)C(c3ccco3)CC(=O)N2)cc1 (stereo unspecified)	none
O=C(NCCC(=O)N1CCC2(CC1)NCCc1[nH]cnc12)c1ccc(F)c(F)c1	none
Cc1ccc(-c2cc(C(=O)N/N=C/c3ccc([N+](=O)[O-])o3)c3ccccc3n2)o1	none
Cn1c(SCC(=O)n2c3c(c4ccccc42)CCCC3)nnc1-c1ccccc1	none
CCCc1c(C(=O)N/N=C/C(C)=C/c2ccccc2)nnn1-c1nonc1N	none
C=C(C)C(=O)Nc1cccc(C2=NOC3(C2)C[C@H](C(N)=O)N(C(=O)/C=C/C)C3)c1 (stereo partly specified)	DNMT1 block 99, Scp1 inh 66, SUMO1-SIM PPI 60 | Scp1 confirm 57 | Scp-1 MG ctr inactive | Scp1 DSF inactive
COc1cccc(/C=N/NC(=O)CNC(=O)C(c2ccccc2)c2ccccc2)c1O	none
O=c1c2c(nc3cc(-c4ccc(Cl)cc4)[nH]n13)CCS2	Scp1 inh 83.8, LMPTP inh 61.3 | Scp1 confirm 30.6 | Scp-1 MG ctr inactive | Scp1 DSF inactive
C/C(=N\NC(=O)c1cc(-c2cccc([N+](=O)[O-])c2)n[nH]1)c1ccccc1O	DNMT1 block 60, Scp1 inh 96, STEP inh 97 | Scp1 confirm 85 | Scp-1 MG ctr inactive | Scp1 DSF 6.3
O=C(N/N=C/c1cccnc1)c1ccc(Cl)c(Cl)c1	none
CC1Nc2ccccc2C(=O)N1NC(=O)c1ccc(Br)cc1 (stereo unspecified)	none
CC(=O)c1ccc(NC(=O)CSc2nnc(-c3ccco3)c(-c3ccco3)n2)cc1	Scp1 inh 83, SUMO1-SIM PPI 43, LMPTP inh 54 | Scp1 confirm 58 | Scp-1 MG ctr inactive | Scp1 DSF 9.4
Cc1sc2ncnc(N3CCC(C(=O)Nc4ccc(OC(F)F)c(Cl)c4)CC3)c2c1C	none
CCC(NS(=O)(=O)c1ccc2c(c1)NC(=O)C(C)C(=O)N2)c1cccs1 (stereo unspecified)	none | Scp1 confirm inactive | Scp-1 MG ctr inactive
COc1ccccc1C(=O)NNC1CC(=O)N(c2ccc3c(c2)OCCO3)C1=O (stereo unspecified)	none | Scp1 confirm inactive | Scp-1 MG ctr inactive
C=CCn1c(SCC(=O)NCCOC)nc2scc(-c3ccco3)c2c1=O	Scp1 inh 52 | Scp1 confirm inactive | Scp-1 MG ctr inactive
CCCCN(C(=O)c1cccc2c(=O)c(C)c(-c3ccccc3)oc12)c1ccccc1	none
CO[C@H](C(=O)N(C)C[C@@H]1OCc2ccccc2-c2c(n(C)c3ccccc23)C(=O)N([C@H](C)CO)C[C@@H]1C)c1ccccc1	none (no result: Scp1 inh)
Cc1ccc(C(=O)CSC2=C(C#N)C(c3ccco3)CC(=O)N2)c(C)c1 (stereo unspecified)	DNMT1 block 64, Scp1 inh 61 | Scp1 confirm 56 | Scp-1 MG ctr inactive | Scp1 DSF inactive
O=C(Nc1ccc(F)cc1)c1cccc(N2C(=O)c3ccccc3C2=O)c1	Scp1 inh 82 | Scp1 confirm 55 | Scp-1 MG ctr inactive | Scp1 DSF inactive
